Source: ChEMBL document CHEMBL1142515, “Synthesis and evaluation of structurally constrained quinazolinone derivatives as potent and selective histamine H3 receptor inverse agonists” (J Med Chem, 2008)
Each block holds one compound with its values, some of them ahead of it.

How the values were obtained:
Histamine H3 receptor [1] = biological target: T1, Histamine H3 receptor (Homo sapiens, UniProt Q9Y5N1); assay: Antagonist activity at human cloned histamine H3 receptor expressed in CHO-K1 cells assessed as inhibition of R-alpha-methylhistamine-induced [35S]GTPgammaS binding; format: functional, cell-based
T1 sequence (Q9Y5N1 whole entry): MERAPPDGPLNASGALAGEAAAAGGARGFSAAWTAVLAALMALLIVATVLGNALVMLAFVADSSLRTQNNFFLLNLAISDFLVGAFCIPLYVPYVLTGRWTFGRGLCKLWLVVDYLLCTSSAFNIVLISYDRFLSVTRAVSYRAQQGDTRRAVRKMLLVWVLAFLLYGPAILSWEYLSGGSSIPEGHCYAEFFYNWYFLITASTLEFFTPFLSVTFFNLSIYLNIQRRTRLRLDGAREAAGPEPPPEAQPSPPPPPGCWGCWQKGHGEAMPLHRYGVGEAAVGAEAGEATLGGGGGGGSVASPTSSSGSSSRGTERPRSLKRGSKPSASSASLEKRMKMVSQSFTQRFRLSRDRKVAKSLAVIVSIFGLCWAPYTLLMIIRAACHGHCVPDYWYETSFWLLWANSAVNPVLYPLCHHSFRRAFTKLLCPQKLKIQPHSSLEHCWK

[2] = biological target: Voltage-gated inwardly rectifying potassium channel KCNH2 (Homo sapiens, UniProt Q12809); assay: Antagonist activity at human ERG in HEK293 cells assessed as inhibition of [35S]N-[(4R)-1'-[(2R)-6-cyano-1,2,3,4-tetrahydro-2-naphthalenyl]-3,4-dihydro-4-hydroxyspiro[2H-1-benzopyran-2,4'-piperidin]-6-yl]methanesulfonamide binding
Sequence of Voltage-gated inwardly rectifying potassium channel KCNH2 (Q12809 whole entry): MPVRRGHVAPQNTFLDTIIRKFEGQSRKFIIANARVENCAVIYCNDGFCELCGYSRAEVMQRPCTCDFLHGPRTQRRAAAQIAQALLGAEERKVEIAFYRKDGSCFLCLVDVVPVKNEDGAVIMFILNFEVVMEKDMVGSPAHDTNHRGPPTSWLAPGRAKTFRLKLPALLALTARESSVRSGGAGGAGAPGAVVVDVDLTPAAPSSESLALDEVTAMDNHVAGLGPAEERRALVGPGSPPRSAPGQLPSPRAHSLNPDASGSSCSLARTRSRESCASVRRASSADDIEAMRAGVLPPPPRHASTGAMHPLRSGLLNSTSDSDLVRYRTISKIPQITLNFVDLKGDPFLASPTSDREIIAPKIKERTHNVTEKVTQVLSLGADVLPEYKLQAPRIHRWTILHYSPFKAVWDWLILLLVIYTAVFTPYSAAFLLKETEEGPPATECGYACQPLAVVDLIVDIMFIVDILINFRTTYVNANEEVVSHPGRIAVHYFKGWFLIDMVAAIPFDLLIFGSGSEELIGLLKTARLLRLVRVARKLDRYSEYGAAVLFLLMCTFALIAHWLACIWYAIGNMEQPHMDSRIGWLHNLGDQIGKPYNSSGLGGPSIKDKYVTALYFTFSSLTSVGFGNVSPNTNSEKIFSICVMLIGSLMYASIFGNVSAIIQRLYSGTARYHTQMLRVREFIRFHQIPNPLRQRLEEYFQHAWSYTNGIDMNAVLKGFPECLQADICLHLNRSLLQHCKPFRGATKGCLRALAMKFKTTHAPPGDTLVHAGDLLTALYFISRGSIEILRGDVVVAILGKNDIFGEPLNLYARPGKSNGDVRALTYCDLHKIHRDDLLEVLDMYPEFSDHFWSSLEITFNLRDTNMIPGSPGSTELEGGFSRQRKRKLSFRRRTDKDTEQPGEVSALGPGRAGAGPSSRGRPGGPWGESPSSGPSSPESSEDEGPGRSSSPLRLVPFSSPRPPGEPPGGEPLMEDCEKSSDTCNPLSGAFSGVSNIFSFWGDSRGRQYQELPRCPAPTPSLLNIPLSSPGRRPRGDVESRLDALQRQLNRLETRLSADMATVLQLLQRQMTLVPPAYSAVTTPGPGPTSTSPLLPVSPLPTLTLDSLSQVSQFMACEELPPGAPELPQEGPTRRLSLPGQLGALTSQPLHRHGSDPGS

[3] = Plasma clearance in Beagle dog at 0.3 mg/kg, iv; format: ADME, organism-based, Canis lupus familiaris; parameters: dose 0.3 mg/kg, route intravenous
In short: (§1)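 Male SD rats, male Beagle dogs, male rhesus monkeys given single doses iv (PEG400/EtOH/H2O 50/10/40) or po by gavage (0.5% methylcellulose suspension). Rats 1 mg/kg iv and 3 mg/kg po; dogs and monkeys 0.3 mg/kg iv and 1 mg/kg po. Plasma sampled at multiple times up to 24 h, deproteinized with ethanol plus internal standard. Mean of n = 3 animals/dose.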

Mus musculus [4] = assay: Ex vivo receptor occupancy of histamine H3 receptor expressed in wild type po dosed CF1 mouse brain after 2 hrs; format: functional
In short: (§2)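 Female wild-type and mdr1a (−/−) CF-1 mice given vehicle or compound po (0.1–3 mg/kg) and decapitated at 2 h. Coronal striatal sections (20 μm) incubated 10 min at room temperature with 400 pM tritiated quinazolinone H3 inverse agonist radioligand in sodium phosphate buffer. Nonspecific binding defined with 10 μM R-α-methylhistamine. Sections imaged 6 h by beta-Imager. Brain Occ90 obtained from occupancy versus brain concentration. Plasma Occ90 = brain Occ90/brain-to-plasma ratio.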

Brain [5] = assay: Ex vivo drug level in mdr1a (-/-) deficient CF1 mouse brain at 0.3 mg/kg, po after 2 hrs; format: ADME, organism-based; parameters: dose 0.3 mg/kg, route oral
In short: (§3)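 Female mdr1a (+/+) and mdr1a (−/−) CF-1 mice dosed by oral gavage. Terminal blood and whole brain collected 2 h later. Brain homogenized by ultrasonication in 4 volumes water. Plasma and brain deproteinized with ethanol plus internal standard, then measured by LC-MS/MS (positive ESI, MRM). Mean ± SE, n = 3. Brain/plasma ratios calculated from mean values.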

[6] = Ratio of drug level in cerebrospinal fluid to brain in Sprague-Dawley rat at 10 mg/kg, po after 2 hrs; format: ADME, organism-based, CSF/Brain; parameters: dose 10 mg/kg, route oral; conditions: in vivo
LLC-PK1 [7] = assay: Ratio of permeability from apical to basolateral side over basolateral to apical side in pig LLC-PK1 cells expressing mouse MDR1a; format: ADME, cell-based, Sus scrofa
[8] = Cmax in Beagle dog at 0.3 mg/kg, iv and 1 mg/kg, po; format: ADME, organism-based, Canis lupus familiaris; conditions: in vivo; in short: as §1
[9] = AUC (0 to infinity) in Beagle dog at 1 mg/kg, po; format: ADME, organism-based, Canis lupus familiaris, Plasma; parameters: time infinity, dose 1 mg/kg, route oral; conditions: Beagle, plasma; in short: as §1
LLC-PK1 [10] = assay: Ratio of permeability from apical to basolateral side over basolateral to apical side in pig LLC-PK1 cells expressing human MDR1; format: ADME, cell-based, Sus scrofa
Histamine H3 receptor [11] = biological target: T1, Histamine H3 receptor; assay: Displacement of [3H]N-alpha-methylhistamine from human recombinant histamine H3 receptor expressed in CHO-K1 cells; format: cell-based
Rattus norvegicus [12] = assay: Increase in tele-methylhistamine level in po dosed Sprague-Dawley rat brain after 2 hrs relative to control; format: functional, organism-based
In short: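 Male SD rats given vehicle (0.5% methylcellulose) or compound po at 1, 3, 10 mg/kg, co-dosed with pargyline ip. Decapitated at 2 h and brains homogenized. tele-Methylhistamine measured by HPLC with fluorometry after solid-phase extraction. Mean ± SE from five experiments. Compared with vehicle by ANOVA with Dunnett's test.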

[13] = Ratio of drug level brain to plasma in wild type mdr1a (+/+) CF1 mouse at 0.3 mg/kg, po after 2 hrs; format: ADME, organism-based; parameters: dose 0.3 mg/kg, route oral; conditions: read-out: BPR; in short: as §3
Mus musculus [14] = assay: Ex vivo receptor occupancy of histamine H3 receptor expressed in po dosed MDR1a deficient CF1 mouse plasma assessed by brain occupancy/brain to plasma ratio after 2 hrs; format: functional; in short: as §2
[15] = Plasma clearance in Sprague-Dawley rat at 1 mg/kg, iv; format: ADME, organism-based; parameters: dose 1 mg/kg, route intravenous; in short: as §1
[16] = Drug level in Sprague-Dawley rat cerebrospinal fluid at 10 mg/kg, po after 2 hrs; format: ADME, organism-based; parameters: dose 10 mg/kg, route oral; conditions: read-out: Drug uptake
In short: (§4)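 Male SD rats dosed orally at 10 mg/kg. Plasma, brain and CSF concentrations determined 2 h after dosing. Brain/plasma ratio taken from these levels. Mean of n = 3 animals.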

[17] = Cmax in rhesus monkey at 0.3 mg/kg, iv and 1 mg/kg, po; format: ADME, organism-based, Macaca mulatta; conditions: in vivo; in short: as §1
Histamine H2 receptor = Histamine H2 receptor (Homo sapiens, UniProt P25021); assay: Inhibition of human histamine H2 receptor
Sequence of Histamine H2 receptor (P25021 whole entry): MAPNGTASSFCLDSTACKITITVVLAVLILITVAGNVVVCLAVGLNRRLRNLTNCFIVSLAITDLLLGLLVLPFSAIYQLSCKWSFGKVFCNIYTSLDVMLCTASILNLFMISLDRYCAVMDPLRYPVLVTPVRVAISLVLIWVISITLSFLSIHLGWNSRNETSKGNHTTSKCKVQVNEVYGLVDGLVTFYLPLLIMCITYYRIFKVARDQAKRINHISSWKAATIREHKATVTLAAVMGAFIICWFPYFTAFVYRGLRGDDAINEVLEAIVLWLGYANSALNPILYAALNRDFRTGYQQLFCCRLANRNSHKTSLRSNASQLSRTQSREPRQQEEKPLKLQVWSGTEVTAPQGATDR

Histamine H3 receptor [18] = biological target: Histamine H3 receptor (Rattus norvegicus, UniProt Q9QYN8); assay: Displacement of [3H]N-alpha-methylhistamine from rat recombinant histamine H3 receptor expressed in HEK293 cells; format: cell-based
Sequence of Histamine H3 receptor (Rattus norvegicus, UniProt Q9QYN8) (Q9QYN8 whole entry): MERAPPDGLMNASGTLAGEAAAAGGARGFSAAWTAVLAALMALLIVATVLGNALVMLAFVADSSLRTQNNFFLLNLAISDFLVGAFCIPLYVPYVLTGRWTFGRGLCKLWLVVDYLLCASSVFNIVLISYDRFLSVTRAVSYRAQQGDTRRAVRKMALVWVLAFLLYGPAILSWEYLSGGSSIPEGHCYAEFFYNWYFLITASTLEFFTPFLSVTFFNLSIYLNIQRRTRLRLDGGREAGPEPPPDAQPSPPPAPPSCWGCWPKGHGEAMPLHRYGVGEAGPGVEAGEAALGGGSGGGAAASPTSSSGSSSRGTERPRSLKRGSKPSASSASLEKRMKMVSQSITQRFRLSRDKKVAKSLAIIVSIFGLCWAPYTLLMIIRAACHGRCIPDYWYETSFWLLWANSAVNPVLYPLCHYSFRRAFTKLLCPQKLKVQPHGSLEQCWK

[19] = Ratio of drug level brain to plasma in mdr1a (-/-) deficient CF1 mouse at 0.3 mg/kg, po after 2 hrs; format: ADME, organism-based; parameters: dose 0.3 mg/kg, route oral; conditions: read-out: BPR; in short: as §3
[20] = Plasma concentration in Sprague-Dawley rat at 10 mg/kg, po after 2 hrs; format: ADME, organism-based; parameters: dose 10 mg/kg, route oral; in short: as §4
Histamine H4 receptor = Histamine H4 receptor (Homo sapiens, UniProt Q9H3N8); assay: Inhibition of human histamine H4 receptor
[21] = Ex vivo drug level in wild type mdr1a (+/+) CF1 mouse plasma at 0.3 mg/kg, po after 2 hrs; format: ADME, organism-based; parameters: dose 0.3 mg/kg, route oral; conditions: read-out: Drug uptake; in short: as §3
[22] = Oral bioavailability in Sprague-Dawley rat at 3 mg/kg; format: ADME, organism-based; conditions: in vivo; in short: as §1
Mus musculus [23] = assay: Ex vivo receptor occupancy of histamine H3 receptor expressed in po dosed wild type CF1 mouse plasma assessed by brain occupancy/brain to plasma ratio after 2 hrs; format: functional; in short: as §2
[24] = AUC (0 to infinity) in Sprague-Dawley rat at 3 mg/kg, po; format: ADME, organism-based; parameters: time infinity, dose 3 mg/kg, route oral; conditions: plasma; in short: as §1
Histamine H1 receptor = Histamine H1 receptor (Homo sapiens, UniProt P35367); assay: Inhibition of human histamine H1 receptor
Sequence of Histamine H1 receptor (P35367 whole entry): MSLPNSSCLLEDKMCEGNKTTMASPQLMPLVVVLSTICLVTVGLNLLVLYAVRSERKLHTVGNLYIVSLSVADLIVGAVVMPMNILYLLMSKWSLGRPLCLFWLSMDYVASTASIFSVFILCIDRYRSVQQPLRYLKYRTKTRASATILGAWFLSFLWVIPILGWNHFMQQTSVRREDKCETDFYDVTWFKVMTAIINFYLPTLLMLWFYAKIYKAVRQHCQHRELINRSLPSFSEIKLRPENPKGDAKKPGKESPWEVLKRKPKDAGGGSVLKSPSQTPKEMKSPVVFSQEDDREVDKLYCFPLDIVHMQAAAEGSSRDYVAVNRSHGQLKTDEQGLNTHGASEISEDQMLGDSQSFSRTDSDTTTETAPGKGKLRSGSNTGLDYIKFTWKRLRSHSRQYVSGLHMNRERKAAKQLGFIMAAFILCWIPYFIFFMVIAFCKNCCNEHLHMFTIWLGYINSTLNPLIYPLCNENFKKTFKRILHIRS

[25] = Ratio of drug level in brain to plasma in Sprague-Dawley rat at 10 mg/kg, po after 2 hrs; format: ADME, organism-based; parameters: dose 10 mg/kg, route oral; conditions: read-out: BPR; in short: as §4
[26] = Cmax in Sprague-Dawley rat at 1 mg/kg, iv and 3 mg/kg, po; format: ADME, organism-based; conditions: in vivo; in short: as §1
[27] = Ex vivo drug level in mdr1a (-/-) deficient CF1 mouse plasma at 0.3 mg/kg, po after 2 hrs; format: ADME, organism-based; parameters: dose 0.3 mg/kg, route oral; conditions: read-out: Drug uptake; in short: as §3
Rattus norvegicus [28] = assay: Ex vivo receptor occupancy of histamine H3 receptor in Sprague-Dawley rat assessed as drug level in brain at 1 mg/kg, po after 2 hrs; format: functional
In short: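 Male SD rats given vehicle or 1 mg/kg compound by oral gavage and decapitated at 2 h. Striatal sections (20 μm) incubated 10 min at room temperature with 400 pM tritiated H3 inverse agonist radioligand in sodium phosphate buffer. Nonspecific binding defined with 10 μM R-α-methylhistamine. Beta-Imager exposure 6 h. Drug levels measured by LC-MS/MS.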

Brain [29] = assay: Drug level in Sprague-Dawley rat brain at 10 mg/kg, po after 2 hrs; format: ADME, organism-based; parameters: dose 10 mg/kg, route oral; conditions: in vivo; in short: as §4
Brain [30] = assay: Ex vivo drug level in wild type mdr1a (+/+) CF1 mouse brain at 0.3 mg/kg, po after 2 hrs; format: ADME, organism-based; parameters: dose 0.3 mg/kg, route oral; in short: as §3
[31] = Oral bioavailability in Beagle dog at 1 mg/kg; format: ADME, organism-based, Canis lupus familiaris; conditions: Beagle, in vivo; in short: as §1
Histamine H3 receptor [32] = biological target: Histamine H3 receptor (Mus musculus, UniProt P58406); assay: Displacement of [3H]N-alpha-methylhistamine from mouse recombinant histamine H3 receptor
Sequence of Histamine H3 receptor (Mus musculus, UniProt P58406) (P58406 whole entry): as the sequence (Q9QYN8 whole entry) above, with T15A, A286T, A290G, R387H, I389V counted along it

Rhesus monkey [33] = assay: AUC (0 to infinity) in rhesus monkey at 1 mg/kg, po; format: ADME, organism-based, Macaca mulatta, Plasma; parameters: time infinity, dose 1 mg/kg, route oral; conditions: in vivo; in short: as §1
Rhesus monkey [34] = assay: Oral bioavailability in rhesus monkey at 1 mg/kg; format: ADME, organism-based, Macaca mulatta; conditions: in vivo; in short: as §1

Structure (SMILES): Cc1nc2ccccc2c(=O)n1-c1ccc(OC2CCN(C3CCCCC3)CC2)cc1
- IC50 (Histamine H3 receptor [1]): 43 nM

Structure (SMILES): Cc1nc2ccccc2c(=O)n1-c1ccc(OC2CCN(C3CCC3)C2)cc1 (centres undefined)
- IC50 (Histamine H3 receptor [1]): 103 nM

Structure (SMILES): Cc1nc2ccccc2c(=O)n1-c1ccc(OC2CCN(C(C)C)CC2)cc1
- IC50 (Histamine H3 receptor [1]): 14 nM

Structure (SMILES): Cc1nc2cccc(F)c2c(=O)n1-c1ccc(OC2CCN(C3CCC3)CC2)cc1
- clearance [3]: 44 mL/min/kg
- Occ90 (Mus musculus [4]): 0.28 nmol/g
- Drug uptake (Brain [5]): 0.26 nmol/g
- Ratio [6]: 0.13
- Ratio (LLC-PK1 [7]): 1.8
- Cmax [8]: 20 nM
- AUC(0-inf) [9]: 0.05 µM·h
- Ratio (LLC-PK1 [10]): 1
- Ki (Histamine H3 receptor [11]): 6.8 nM
- Activity (Rattus norvegicus [12]): Dose-dependent effect
- IC50 [2]: > 10000 nM
- Kp at 2 h [13]: 1.9
- Occ90 (Mus musculus [14]): 30 nM
- clearance [15]: 11 mL/min/kg
- concentration at 2 h [16]: 950 nM
- Cmax [17]: 380 nM
- IC50 (Histamine H3 receptor [1]): 0.55 nM
- IC50 (Histamine H2 receptor): > 10000 nM
- Ki (Histamine H3 receptor [18]): 6 nM
- Kp at 2 h [19]: 9.4
- concentration at 2 h [20]: 2400 nM
- IC50 (Histamine H4 receptor): > 10000 nM
- concentration at 2 h [21]: 32 nM
- bioavailability [22]: 53%
- Occ90 (Mus musculus [23]): 144 nM
- AUC(0-inf) [24]: 6.2 µM·h
- IC50 (Histamine H1 receptor): > 10000 nM
- Kp at 2 h [25]: 3.2
- Cmax [26]: 1300 nM
- concentration at 2 h [27]: 28 nM
- Activity (Rattus norvegicus [28]): >90%
- Drug uptake (Brain [29]): 7.6 nmol/g
- Drug uptake (Brain [30]): 0.062 nmol/g
- bioavailability [31]: 4.8%
- Ki (Histamine H3 receptor [32]): 8.4 nM
- AUC (Rhesus monkey [33]): 1.7 µM·h
- F (Rhesus monkey [34]): 37%

Structure (SMILES): Cc1nc2ccccc2c(=O)n1-c1ccc(O[C@H]2CC[C@H](N3CCCC3)CC2)cc1
- IC50 (Histamine H3 receptor [1]): 813 nM

Structure (SMILES): CCCCN1CCC(Oc2ccc(-n3c(C)nc4ccccc4c3=O)cc2)CC1
- IC50 (Histamine H3 receptor [1]): 91 nM

Structure (SMILES): Cc1nc2ccccc2c(=O)n1-c1ccc(OC2CCC(N3CCCC3)C2)cc1 (stereo in doubt; 3a)
- IC50 [2]: > 10000 nM
- IC50 (Histamine H3 receptor [1]): 3.4 nM

Structure (SMILES): Cc1nc2ccccc2c(=O)n1-c1ccc(OC2CCN(C3CCCC3)C2)cc1 (centres undefined)
- IC50 (Histamine H3 receptor [1]): 37 nM

Structure (SMILES): CCCN1CCC(Oc2ccc(-n3c(C)nc4ccccc4c3=O)cc2)CC1
- IC50 (Histamine H3 receptor [1]): 60 nM

Structure (SMILES): Cc1nc2ccccc2c(=O)n1-c1ccc(OC2CCNCC2)cc1
- IC50 (Histamine H3 receptor [1]): > 1000 nM

Second part, led by results:

- IC50 (Histamine H3 receptor [1]): 1.5 nM
Structure (SMILES): Cc1nc2ccc(Cl)cc2c(=O)n1-c1ccc(OC2CCN(C3CCC3)CC2)cc1
- IC50 [2]: 5400 nM

- IC50 (Histamine H3 receptor [1]): 1.3 nM
Structure (SMILES): Cc1nc2cc(F)ccc2c(=O)n1-c1ccc(OC2CCN(C3CCC3)CC2)cc1

- IC50 (Histamine H3 receptor [1]): 1.5 nM
Structure (SMILES): Cc1nc2ccccc2c(=O)n1-c1ccc(OC2CCN(C3CCC3)CC2)cc1
- IC50 [2]: > 10000 nM

- IC50 (Histamine H3 receptor [1]): 0.55 nM
Structure (SMILES): CNC(=O)c1ccc(Oc2ccc3c(c2)CCN(C2CCC2)CC3)nc1 [GSK189254]

- IC50 (Histamine H3 receptor [1]): 1.7 nM
Structure (SMILES): Cc1nc2c(Cl)cccc2c(=O)n1-c1ccc(OC2CCN(C3CCC3)CC2)cc1

- IC50 (Histamine H3 receptor [1]): 0.34 nM
Structure (SMILES): Cc1nc2cccc(Cl)c2c(=O)n1-c1ccc(OC2CCN(C3CCC3)CC2)cc1
- IC50 [2]: > 10000 nM

- IC50 (Histamine H3 receptor [1]): 0.84 nM
Structure (SMILES): Cc1nc2c(F)cccc2c(=O)n1-c1ccc(OC2CCN(C3CCC3)CC2)cc1

- IC50 (Histamine H3 receptor [1]): 1.5 nM
Structure (SMILES): COc1ccc2nc(C)n(-c3ccc(OC4CCN(C5CCC5)CC4)cc3)c(=O)c2c1
- IC50 [2]: > 10000 nM
